The record followed here is ChEMBL document CHEMBL1806397, “6-Aryl-3-pyrrolidinylpyridines as mGlu5 receptor negative allosteric modulators” (Bioorg Med Chem Lett, 2011).

In one series the test system is Liver microsomes. The series can be described thus: Intrinsic clearance in human liver microsomes at 1 uM after 0.25 to 60 mins by LC-MS/MS analysis. The format is ADME, Microsome. Summed up:
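Compound at 1 µM incubated at 37 °C with pooled human liver microsomes (0.5 mg/mL) in 0.1 M potassium phosphate pH 7.4 with an NADPH-regenerating system. Aliquots taken at 0.25, 5, 15, 30 and 60 min and quenched in acetonitrile. CLint calculated from T1/2, scaled by liver and microsomal protein factors.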
For orientation: Microsomes from liver hold many membrane-bound enzymes, among them those of drug oxidation.

The nature of series [1]: Dissociation constant, pKa of the compound. The format is physicochemical.
Series [2] can be described thus: Apparent permeability of the compound at pH 7.4 by PAMPA method. The format is ADME. Summed up: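 Passive membrane permeability estimated by PAMPA; apparent permeability (P_APP) reported in cm/s.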
(The PAMPA barrier holds no transporters, so it reflects passive diffusion.)

Series [3] can be described thus: Distribution coefficient, log D of the compound at pH 7.4. The format is physicochemical. The settings on record: octanol/water.
A short description of series [4]: Drug level in Sprague-Dawley rat brain at 10 mg/kg, po after 1 hr. The format is ADME, organism-based. The arrangement: dose 10 mg/kg, route oral. Conditions: read-out: Drug uptake.
Series [5] in a line: Drug level in Sprague-Dawley rat plasma at 10 mg/kg, po after 1 hr. In kind it is ADME, organism-based. The arrangement: dose 10 mg/kg, route oral.
Series [6] can be described thus: Ratio of drug level in brain to plasma in Sprague-Dawley rat at 10 mg/kg, po after 1 hr. Conditions: read-out: BPR. In kind it is ADME, organism-based. The arrangement: dose 10 mg/kg, route oral.
The test system of another series is Plasma. The series can be described thus: Free drug level in Sprague-Dawley rat plasma at 10 mg/kg, po after 1 hr. In kind it is ADME, organism-based. On the set-up: dose 10 mg/kg, route oral. Conditions: in vivo.
Series [7] can be described thus: Drug level in Sprague-Dawley rat cerebrospinal fluid at 10 mg/kg, po after 1 hr. In kind it is ADME, organism-based. The arrangement: dose 10 mg/kg, route oral. Conditions: read-out: Drug uptake.

In the series with Liver microsomes, `Cc1cc(-c2cccc(Cl)c2)ncc1C1CC(F)CN1C(=O)c1cnccn1` (stereo unspecified) had a CL of 2.6 L/min.

A word on the pKa: it is the pH at which an ionisable group is half protonated. For `O=C(c1cccs1)N1CCCC1c1ccc(-c2cccc(Cl)c2)nc1` (stereo unspecified), the CL in the series on Liver microsomes stood at 3 L/min. The pKa in [1] is 3.6.

For the compound `O=C(c1nccs1)N1CCCC1c1ccc(-c2cccc(Cl)c2)nc1` (stereo unspecified), the CL in the series on Liver microsomes was found to be 3.8 L/min.

`O=C(c1cncs1)N1CCCC1c1ccc(-c2cccc(Cl)c2)nc1` (stereo unspecified) returned a CL in the series on Liver microsomes of 1.6 L/min. In [1], this compound registered a pKa of 3.6.

Regarding `Cc1cc(C(=O)N2CCCC2c2ccc(-c3cccc(Cl)c3)nc2)no1` (stereo unspecified), the pKa in series [1] is 3.5.

On to `O=C(c1cnccn1)N1CCCC1c1ccc(-c2cccc(Cl)c2)nc1` (stereo unspecified), for which the CL in the series on Liver microsomes worked out at 3.3 L/min. In addition, in series [1], the pKa was 3.4.

In the series with Liver microsomes, `Cc1cc(-c2cccc(Cl)c2)ncc1C1CCCN1C(=O)c1cncs1` (stereo unspecified) gave a CL of 35 L/min. Also, the pKa in series [1] was 4.2.

In the series on Liver microsomes, `Cc1cc(C(=O)N2CCCC2c2cnc(-c3cccc(Cl)c3)cc2C)no1` (stereo unspecified) came in with a CL of 38 L/min. The same compound returned a pKa in series [1] of 4.2.

`Cc1cc(-c2cccc(Cl)c2)ncc1C1CCCN1C(=O)c1cnccn1` (stereo unspecified): in the series with Liver microsomes, the CL is 3.3 L/min. The compound also displayed a pKa in series [1] of 4.1.

Compound `Cc1cc(-c2cccc(Cl)c2)ncc1C1CCCN1C(=O)c1ccncn1` (stereo unspecified) had a CL with Liver microsomes of 5.3 L/min.

Consider `Cc1cc(-c2cccc(Cl)c2)ncc1C1CCCN1C(=O)C1CCC1` (stereo unspecified), for which, in the series with Liver microsomes, the CL worked out at 5.3 L/min.

With `COc1cc(-c2cccc(Cl)c2)ncc1C1CCCN1C(=O)c1cncs1` (stereo unspecified), the CL with Liver microsomes came out at 1.7 L/min. Also, the pKa in series [1] came out at 5.

Regarding `O=C(C1CCC1)N1CCCC1c1cnc(-c2cccc(Cl)c2)cc1O` (stereo unspecified), the pKa in series [1] was found to be 2.8.

On to `Cc1cc(-c2cccc(Cl)c2)ncc1C1CC(O)CN1C(=O)c1nccs1` (stereo unspecified), for which the CL with Liver microsomes worked out at 0.9 L/min.

Compound `Cc1cc(-c2cccc(Cl)c2)ncc1C1CC(O)CN1C(=O)c1cnccn1` (stereo unspecified) returned a CL with Liver microsomes of 1.6 L/min.

In the series with Liver microsomes, `Cc1cc(-c2cccc(Cl)c2)ncc1C1CC(F)CN1C(=O)c1cncs1` (stereo unspecified) had a CL of 7.1 L/min.

What is called Papp is the rate of passage across a membrane or cell layer, normalised by area and donor concentration. Usually logD stands for lipophilicity at a set pH, counting ionised and neutral species. Low readings indicate a more hydrophilic compound, high ones a more lipophilic compound. For `Cc1cc(-c2cccc(Cl)c2)ncc1[C@H]1CCCN1C(=O)c1nccs1`, the Papp in [2] worked out at 15 ×10⁻⁶ cm/s. The compound also returned a logD in series [3] of 4.3. In addition, the concentration at 1 h is 133 nM in [4], 162 nM in series [5] and 3 nM in [7]. The Kp at 1 h in series [6] is 0.8. In addition, the “Cp(f)” value in the series with Plasma was 1 nM.

In the series on Liver microsomes, `Cc1cc(-c2cccc(Cl)c2)ncc1C1CCCN1C(=O)c1nccs1` (racemic) had a CL of 5.2 L/min.
